{"source": "ChEMBL document CHEMBL4765307", "about": "“Design, synthesis and biological activity of novel 2,3,4,5-tetra-substituted thiophene derivatives as PI3Kα inhibitors with potent antitumor activity” (Eur J Med Chem, 2020)", "key": {"[1]": {"target": "PI3-kinase p110-alpha/p85-alpha (Homo sapiens, UniProt P42336)", "sequence (P27986 whole entry)": "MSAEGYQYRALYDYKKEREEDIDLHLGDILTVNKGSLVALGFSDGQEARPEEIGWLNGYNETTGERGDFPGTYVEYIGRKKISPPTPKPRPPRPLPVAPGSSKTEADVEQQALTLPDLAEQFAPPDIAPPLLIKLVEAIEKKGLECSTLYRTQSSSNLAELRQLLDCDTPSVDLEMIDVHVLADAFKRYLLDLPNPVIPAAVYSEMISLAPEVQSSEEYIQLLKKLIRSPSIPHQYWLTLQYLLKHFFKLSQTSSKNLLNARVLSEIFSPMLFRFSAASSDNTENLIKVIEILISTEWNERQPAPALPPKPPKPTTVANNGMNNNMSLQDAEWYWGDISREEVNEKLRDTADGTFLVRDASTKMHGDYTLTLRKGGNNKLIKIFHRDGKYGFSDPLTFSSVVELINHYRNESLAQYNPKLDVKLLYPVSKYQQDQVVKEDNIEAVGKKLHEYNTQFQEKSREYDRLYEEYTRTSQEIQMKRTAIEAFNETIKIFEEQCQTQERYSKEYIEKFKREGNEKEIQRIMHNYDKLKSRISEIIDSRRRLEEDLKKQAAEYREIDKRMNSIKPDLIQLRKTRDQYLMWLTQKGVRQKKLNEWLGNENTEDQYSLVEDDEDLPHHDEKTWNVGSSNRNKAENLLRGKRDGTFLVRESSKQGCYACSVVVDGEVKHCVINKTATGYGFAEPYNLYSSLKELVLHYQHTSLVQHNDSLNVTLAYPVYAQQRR", "sequence (P42336 whole entry)": "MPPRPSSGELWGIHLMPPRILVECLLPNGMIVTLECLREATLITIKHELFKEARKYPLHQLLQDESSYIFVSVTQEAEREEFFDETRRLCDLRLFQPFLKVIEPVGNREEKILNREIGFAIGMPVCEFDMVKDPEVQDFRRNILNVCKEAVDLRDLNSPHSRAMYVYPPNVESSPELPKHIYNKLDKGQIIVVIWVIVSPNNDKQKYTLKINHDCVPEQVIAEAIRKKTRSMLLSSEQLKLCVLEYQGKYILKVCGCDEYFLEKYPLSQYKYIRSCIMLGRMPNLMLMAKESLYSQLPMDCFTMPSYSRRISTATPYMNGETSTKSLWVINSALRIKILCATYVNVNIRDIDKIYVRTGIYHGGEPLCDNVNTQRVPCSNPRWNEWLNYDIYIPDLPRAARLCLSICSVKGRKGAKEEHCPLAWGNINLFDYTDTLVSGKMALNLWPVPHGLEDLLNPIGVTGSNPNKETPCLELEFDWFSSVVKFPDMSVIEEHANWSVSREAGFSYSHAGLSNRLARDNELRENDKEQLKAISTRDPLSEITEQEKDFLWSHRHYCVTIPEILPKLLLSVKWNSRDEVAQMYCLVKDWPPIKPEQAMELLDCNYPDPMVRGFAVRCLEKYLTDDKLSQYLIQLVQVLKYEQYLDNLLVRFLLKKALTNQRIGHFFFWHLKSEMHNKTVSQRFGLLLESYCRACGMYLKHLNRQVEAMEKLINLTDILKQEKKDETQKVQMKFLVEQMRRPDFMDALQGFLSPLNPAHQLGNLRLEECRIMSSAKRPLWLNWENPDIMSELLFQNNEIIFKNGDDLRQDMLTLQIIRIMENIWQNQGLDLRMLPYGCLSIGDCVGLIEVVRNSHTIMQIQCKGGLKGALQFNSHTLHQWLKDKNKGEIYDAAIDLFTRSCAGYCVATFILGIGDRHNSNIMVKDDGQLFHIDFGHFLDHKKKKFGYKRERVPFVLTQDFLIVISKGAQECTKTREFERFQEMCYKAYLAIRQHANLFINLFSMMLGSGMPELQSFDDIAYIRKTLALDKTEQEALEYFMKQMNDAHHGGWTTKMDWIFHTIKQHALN", "assay": "Inhibition of His-tagged human full length PI3Kalpha coexpressed with p85 alpha in baculovirus expression system using PIP2 peptide as substrate incubated for 1 hr in presence ATP by Kinase-Glo assay"}, "[2]": {"target": "Phosphatidylinositol 4,5-bisphosphate 3-kinase catalytic subunit gamma isoform (Homo sapiens, UniProt P48736)", "sequence (P48736 whole entry, the tested form may be a part, canonical isoform)": "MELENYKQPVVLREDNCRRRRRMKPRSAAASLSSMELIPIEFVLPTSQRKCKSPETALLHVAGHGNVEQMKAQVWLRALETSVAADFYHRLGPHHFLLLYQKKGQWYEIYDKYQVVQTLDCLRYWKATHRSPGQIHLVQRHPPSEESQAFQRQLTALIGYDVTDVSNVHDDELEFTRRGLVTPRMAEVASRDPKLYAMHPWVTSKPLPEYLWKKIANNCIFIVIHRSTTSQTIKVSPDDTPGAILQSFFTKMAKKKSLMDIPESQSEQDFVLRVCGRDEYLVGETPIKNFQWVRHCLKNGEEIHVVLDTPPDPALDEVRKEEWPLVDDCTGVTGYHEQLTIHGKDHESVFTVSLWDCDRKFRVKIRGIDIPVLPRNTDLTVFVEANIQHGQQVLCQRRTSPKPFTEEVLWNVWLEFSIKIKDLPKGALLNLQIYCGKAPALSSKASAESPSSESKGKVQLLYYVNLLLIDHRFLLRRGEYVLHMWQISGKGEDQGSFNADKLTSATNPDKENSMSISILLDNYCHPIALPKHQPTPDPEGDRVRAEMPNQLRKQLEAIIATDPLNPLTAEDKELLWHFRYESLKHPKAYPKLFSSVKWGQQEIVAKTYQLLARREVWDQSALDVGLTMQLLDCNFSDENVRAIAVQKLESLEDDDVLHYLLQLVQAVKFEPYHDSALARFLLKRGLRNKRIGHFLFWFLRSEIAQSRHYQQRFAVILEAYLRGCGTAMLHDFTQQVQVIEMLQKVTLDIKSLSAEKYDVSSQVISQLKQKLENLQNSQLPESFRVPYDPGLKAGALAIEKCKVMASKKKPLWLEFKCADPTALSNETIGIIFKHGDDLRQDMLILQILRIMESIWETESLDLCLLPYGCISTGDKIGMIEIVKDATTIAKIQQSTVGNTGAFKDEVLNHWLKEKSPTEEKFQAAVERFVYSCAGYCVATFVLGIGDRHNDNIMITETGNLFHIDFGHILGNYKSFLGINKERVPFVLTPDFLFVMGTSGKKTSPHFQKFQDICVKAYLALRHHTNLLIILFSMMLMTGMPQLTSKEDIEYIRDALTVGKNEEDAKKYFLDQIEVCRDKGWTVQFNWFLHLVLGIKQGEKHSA", "assay": "Inhibition of GST-tagged human recombinant PI3Kgamma catalytic domain (468 to 1203 residues) expressed in insect cells using PIP2 peptide as substrate incubated for 1 hr in presence ATP by ADP-Glo Kinase Assay", "how_it_was_run": "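ADP-Glo reagent 1 for 40 min, then reagent 2 with 60 min equilibration before reading. IC50 taken from inhibition curves; average of at least two runs.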"}, "[3]": {"target": "Serine/threonine-protein kinase mTOR (Homo sapiens, UniProt P42345)", "assay": "Inhibition of N-terminal FLAG-tagged human recombinant mTOR (1362 to end residues) using ULight-4E-BP1 (Thr37/46) peptide as substrate incubated for 1 hr in presence of ATP by Lance Ultra assay", "how_it_was_run": "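ULight-4E-BP1 (Thr37/46) peptide with 13 µM ATP; 1 h at room temperature. Stopped with EDTA quench buffer plus Eu-anti-phospho-4E-BP1, 15 min shake and 60 min equilibration, TR-FRET read. IC50 from inhibition curves; average of at least two runs.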"}, "[4]": {"test_system": "U-87 MG", "assay": "Antiproliferative activity against human U87MG cells harboring PTEN deletion assessed as reduction in cell viability after 3 days by CellTiter-Glo luminescence assay", "type": "functional, cell-based, U-87MG ATCC", "conditions": "72 h", "how_it_was_run": "(§1)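 ATCC lines, 10% FBS: T47D, H1975, H460 in RPMI1640; U87MG in DMEM; A549 in F12K. Seeded 3×10^3 per well the day before, exposed to 3-fold serial dilutions or DMSO for 3 days at 37 °C, 5% CO2; CellTiter-Glo luminescence.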"}, "[5]": {"test_system": "NCI-H1975", "assay": "Antiproliferative activity against human NCI-H1975 cells harboring PIK3CA mutation assessed as reduction in cell viability after 3 days by CellTiter-Glo luminescence assay", "type": "functional, cell-based", "conditions": "NCI-H1975, 72 h", "how_it_was_run": "as §1"}, "[6]": {"test_system": "NCI-H460", "assay": "Antiproliferative activity against human NCI-H460 cells harboring PIK3CA mutation assessed as reduction in cell viability after 3 days by CellTiter-Glo luminescence assay", "type": "functional, cell-based", "conditions": "NCI-H460, 72 h", "how_it_was_run": "as §1"}, "[7]": {"assay": "Efflux ratio of permeability from basolateral to apical over apical to basolateral side in human Caco2 cells at 2 uM incubated for 2 hrs by LC-MS/MS analysis", "type": "ADME, cell-based", "conditions": "Caco-2", "how_it_was_run": "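Caco-2 monolayers grown 21–28 days; compound 2 µM both directions in duplicate, DMSO <1%; 2 h at 37 °C, 5% CO2 without shaking. Donor and receiver levels by LC/MS/MS; integrity by lucifer yellow. Papp = (dCr/dt)×Vr/(A×C0); efflux ratio = Papp(B-A)/Papp(A-B).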"}, "[8]": {"assay": "Half life in rat liver microsomes at 1 uM by LC-MS/MS analysis", "type": "ADME, Microsome", "how_it_was_run": "(§2)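 Compound 1 µM with human or rat microsomes 0.5 mg/mL, preincubated 10 min at 37 °C in 100 mM potassium phosphate pH 7.4, 10 mM MgCl2; started with NADPH, sampled 0–60 min, quenched with cold acetonitrile, LC–MS/MS. A parallel no-NADPH control was run.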"}, "[9]": {"target": "CYP2D6 (Homo sapiens, UniProt P10635)", "sequence (P10635 whole entry)": "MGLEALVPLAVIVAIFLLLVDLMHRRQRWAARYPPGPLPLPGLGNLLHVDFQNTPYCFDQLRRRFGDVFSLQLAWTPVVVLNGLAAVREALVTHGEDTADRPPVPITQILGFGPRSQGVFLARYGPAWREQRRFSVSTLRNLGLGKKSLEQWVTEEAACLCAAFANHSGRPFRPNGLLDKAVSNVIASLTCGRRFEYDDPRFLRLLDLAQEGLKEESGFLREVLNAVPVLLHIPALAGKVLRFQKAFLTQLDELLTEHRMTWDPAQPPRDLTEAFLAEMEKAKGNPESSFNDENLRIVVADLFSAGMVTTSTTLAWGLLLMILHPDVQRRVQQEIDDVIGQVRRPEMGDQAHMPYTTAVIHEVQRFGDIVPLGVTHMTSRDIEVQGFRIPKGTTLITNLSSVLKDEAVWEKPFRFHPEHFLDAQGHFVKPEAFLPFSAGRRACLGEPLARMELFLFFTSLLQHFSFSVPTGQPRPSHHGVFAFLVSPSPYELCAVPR", "assay": "Inhibition of CYP2D6 in human liver microsomes using dextromethorphan as substrate at 10 uM preincubated for 10 mins followed by incubation with NADPH for 10 mins by LC- MS/MS analysis", "type": "ADME", "conditions": "probe dextromethorphan, time 20 min", "how_it_was_run": "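Human liver microsomes 0.25 mg/mL with probe substrate (CYP1A2 10 µM phenacetin; CYP2D6 5 µM dextromethorphan; CYP3A4 2 µM midazolam), test compound 10 µM; 10 min preincubation at 37 °C, NADPH added (final 10 mM), 10 min at 37 °C; stopped with cold acetonitrile containing internal standards; LC-MS/MS.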"}, "[10]": {"assay": "Volume of distribution in Sprague-Dawley rat at 5 mg/kg, iv measured after 24 hrs by LC-MS/MS analysis", "type": "ADME, organism-based", "conditions": "in vivo", "how_it_was_run": "(§3)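 Male SD rats (n=6), single 5 mg/kg intravenous dose; heparinised blood at 0.083–24 h, centrifuged at 4 °C; plasma quantified by LC–MS/MS; noncompartmental parameters.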"}, "[11]": {"assay": "AUC (0 to infinity) in Sprague-Dawley rat at 5 mg/kg, iv measured after 24 hrs by LC-MS/MS analysis", "type": "ADME, organism-based", "design": "route intravenous, dose 5 mg/kg, time 24 hrs", "conditions": "in vivo", "how_it_was_run": "as §3"}, "[12]": {"assay": "Cmax in Sprague-Dawley rat at 5 mg/kg, iv measured after 24 hrs by LC-MS/MS analysis", "type": "ADME, organism-based", "design": "route intravenous, dose 5 mg/kg, time 24 hrs", "conditions": "in vivo", "how_it_was_run": "as §3"}, "[13]": {"target": "PI3-kinase p110-delta/p85-alpha (Homo sapiens, UniProt O00329)", "sequence (P27986 whole entry)": "as the sequence (P27986 whole entry) above", "sequence (O00329 whole entry)": "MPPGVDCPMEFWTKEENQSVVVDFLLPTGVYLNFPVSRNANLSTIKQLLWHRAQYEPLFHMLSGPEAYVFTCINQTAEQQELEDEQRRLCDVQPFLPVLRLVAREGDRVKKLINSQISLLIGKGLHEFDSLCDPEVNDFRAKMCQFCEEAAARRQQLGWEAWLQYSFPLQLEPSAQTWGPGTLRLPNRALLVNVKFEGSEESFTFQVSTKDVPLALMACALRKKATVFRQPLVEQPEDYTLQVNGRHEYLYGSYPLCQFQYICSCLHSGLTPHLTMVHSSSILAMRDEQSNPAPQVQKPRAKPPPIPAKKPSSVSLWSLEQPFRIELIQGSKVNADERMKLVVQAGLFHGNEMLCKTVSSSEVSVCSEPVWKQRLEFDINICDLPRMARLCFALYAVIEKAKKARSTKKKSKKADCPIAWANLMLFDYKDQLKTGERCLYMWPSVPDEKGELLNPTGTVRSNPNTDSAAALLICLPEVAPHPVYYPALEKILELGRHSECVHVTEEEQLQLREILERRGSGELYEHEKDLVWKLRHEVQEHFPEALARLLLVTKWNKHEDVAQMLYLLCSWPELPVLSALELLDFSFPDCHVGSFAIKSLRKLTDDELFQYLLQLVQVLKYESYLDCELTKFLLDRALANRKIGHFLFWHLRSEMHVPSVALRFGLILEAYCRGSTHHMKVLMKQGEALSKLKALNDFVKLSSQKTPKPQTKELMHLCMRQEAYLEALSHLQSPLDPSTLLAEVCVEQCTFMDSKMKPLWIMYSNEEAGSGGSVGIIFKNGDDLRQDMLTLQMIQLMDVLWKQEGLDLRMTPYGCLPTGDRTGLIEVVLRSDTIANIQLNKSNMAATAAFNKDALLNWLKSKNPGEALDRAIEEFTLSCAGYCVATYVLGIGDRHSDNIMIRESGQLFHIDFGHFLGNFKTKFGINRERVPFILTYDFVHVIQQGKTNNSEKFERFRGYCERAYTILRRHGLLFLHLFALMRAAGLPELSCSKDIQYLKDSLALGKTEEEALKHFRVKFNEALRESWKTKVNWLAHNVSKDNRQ", "assay": "Inhibition of N-terminal His6-tagged human recombinant full length PI3Kdelta co-expressed with human recombinant full length P85alpha in baculovirus infected Sf21 cells using PIP2 peptide as substrate incubated for 2 hrs in presence ATP by ADP-Glo Kinase Assay", "how_it_was_run": "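ADP-Glo reagent 1 for 40 min, then reagent 2 with 60 min equilibration. IC50 from inhibition curves; average of at least two runs.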"}, "[14]": {"assay": "Half life in human liver microsomes at 1 uM by LC-MS/MS analysis", "type": "ADME, Microsome", "how_it_was_run": "as §2"}, "[15]": {"target": "Phosphatidylinositol 4,5-bisphosphate 3-kinase catalytic subunit alpha isoform (Homo sapiens) (UniProt P42336)", "sequence (P42336 whole entry, canonical isoform)": "as the sequence (P42336 whole entry) above", "assay": "Inhibition of PI3Kalpha in human T47D cells assessed as inhibition of insulin-stimulated Akt phosphorylation at Ser473 residue at 0.1 uM preincubated for 2 hrs followed by incubation with insulin for 2 hrs by western blot analysis relative to control", "type": "cell-based", "conditions": "time 4.0 hrs", "how_it_was_run": "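T47D cells given compound at 37 °C for 2 h, then stimulated with 1 µg/mL insulin for 2 h; lysed in RIPA with protease/phosphatase inhibitors and 1 mM PMSF; BCA-normalised SDS-PAGE, PVDF blot probed overnight at 4 °C for total Akt and pAkt Ser473, infrared secondary detection.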"}, "[16]": {"target": "Voltage-gated inwardly rectifying potassium channel KCNH2 (Homo sapiens, UniProt Q12809)", "assay": "Inhibition of human ERG expressed in CHO cells assessed as inhibition of channel tail current at holding potential of -80 mV by Qpatch assay", "type": "cell-based", "how_it_was_run": "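CHO cells stably expressing hERG, QPatch in single-hole mode at room temperature, held at […]; each concentration superfused to steady-state block (three superimposable traces), washout between concentrations; cisapride as quality control.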"}}, "data": [{"smiles": "N#Cc1c(N2CCOCC2)sc(-c2nc[nH]n2)c1-c1ccc(NC(=O)Nc2ccccc2Cl)cc1", "values": [{"measurement": "IC50", "setting": "[1]", "value": 9.2, "unit": "nM"}, {"measurement": "Ki", "setting": "[1]", "value": 5.1, "unit": "nM"}, {"measurement": "IC50", "setting": "[2]", "value": 258, "unit": "nM"}, {"measurement": "Ki", "setting": "[2]", "value": 193, "unit": "nM"}, {"measurement": "IC50", "setting": "[3]", "value": 1800, "unit": "nM"}, {"measurement": "IC50", "setting": "[4]", "value": 2860, "unit": "nM"}, {"measurement": "IC50", "setting": "[5]", "value": 1060, "unit": "nM"}, {"measurement": "IC50", "setting": "[6]", "value": 200, "unit": "nM"}, {"measurement": "efflux ratio at 2 h, 2 µM", "setting": "[7]", "value": 1.08}, {"measurement": "half-life at 1 µM", "setting": "[8]", "value": 44.7, "unit": "min"}, {"measurement": "inhibition at 10 min, 10 µM", "setting": "[9]", "value": 28, "unit": "%"}, {"measurement": "Vd", "setting": "[10]", "value": 8.6, "unit": "L/kg"}, {"measurement": "AUC(0-inf)", "setting": "[11]", "value": 1620, "unit": "ng·h/mL"}, {"measurement": "Cmax", "setting": "[12]", "value": 2570, "unit": "ng/mL"}, {"measurement": "IC50", "setting": "[13]", "value": 275, "unit": "nM"}, {"measurement": "Ki", "setting": "[13]", "value": 245, "unit": "nM"}, {"measurement": "half-life at 1 µM", "setting": "[14]", "value": 58.3, "unit": "min"}, {"measurement": "inhibition", "setting": "[15]", "value": 58, "unit": "%"}, {"measurement": "IC50", "setting": "[16]", "value": "> 30000", "unit": "nM"}]}]}
